Experimental data reported in ChEMBL document CHEMBL1142225, “Inhibiting HIV-1 integrase by shifting its oligomerization equilibrium” (Proc Natl Acad Sci U S A, 2007).
Active and inactive are the calls of the source. The rule behind the calls is not given here.

Legend:
HeLa = assay: Toxicity against human HeLa cells by MTT method; format: cell-based
[1] = test system: Human immunodeficiency virus 1; assay: Effect on HIV1 replication in sup T1 cells assessed as total reverse transcribed viral DNA level at 12.5 uM by PCR; format: functional, organism-based
Procedure, shortened: (§1)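 Sup T1 cells (RPMI 1640, 10% FCS) were pretreated 2 h with compound, then infected with HIV-1 Δenv/VSV-G (HXB2 backbone) at MOI 2 for 6 h. Total viral DNA was detected by Gag-specific PCR on 10 ng DNA with 3.5 mM MgCl2 and 29 cycles.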

[2] = biological target: Human immunodeficiency virus type 1 integrase (Human immunodeficiency virus 1, UniProt Q7ZJM1); assay: Binding affinity to HIV1 integrase tetrameric form by fluorescence anisotrophy
Procedure, shortened: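 Fluorescence anisotropy at 10°C in 20 mM Tris pH 7.4/185 mM NaCl (ionic strength 190 mM). His-tagged IN was titrated into fluorescein-labeled LEDGF/p75 peptide (0.05–0.1 μM) in 20 aliquots at 1-min intervals. Excitation was 480 nm and emission 530 nm. Kd was obtained from a Hill-equation fit.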

[3] = test system: Human immunodeficiency virus 1; assay: Inhibition of HIV1 Tat-mediated HIV1 reporter gene expression in human TZM-bl HeLa MAGI cells; format: functional, organism-based
Procedure, shortened: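 TZM-bl (HeLa MAGI) cells carrying a Tat/TAR-driven β-galactosidase reporter were grown in DMEM with 10% FCS, seeded at 10 × 10^3 cells per well, and infected with HIV-1 at equal MOI. Read-out was reporter expression by MAGI assay.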

[4] = test system: Human immunodeficiency virus 1; assay: Inhibition of HIV1 replication in human H9 cells assessed as reduction of p24 protein level after 10 days; format: functional, organism-based
Procedure, shortened: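 H9 T-lymphoid cells were preincubated 2 h with compound, then infected with wild-type HIV-1 HXB2 at MOI 0.1 (1 h adsorption at 37°C, then washed). Cells were cultured 10 days, and p24 released into the medium was measured by capture assay.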

[5] = test system: Human immunodeficiency virus 1; assay: Inhibition of HIV1 genome integration assessed as integrated viral DNA level at 2.5 uM by RT-PCR method; format: functional
Procedure, shortened: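 Integrated proviral DNA in infected cells was measured by nested real-time PCR. The second round used SYBR green with 300 nM primers and 50 cycles (95°C 15 s, 60°C 60 s). Quantification used a standard curve from full-length HIV-1 HXB2 plasmid (5 ng–0.25 fg). Samples were run in quadruplicate. Results are expressed as percentage of integrated viral DNA.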

[6] = biological target: Human immunodeficiency virus type 1 integrase (Human immunodeficiency virus 1) (UniProt Q7ZJM1); assay: Inhibition of HIV1 integrase binding to LTR DNA by fluorescence anisotrophy
Procedure, shortened: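 Competition anisotropy at 10°C in 20 mM Tris pH 7.4/185 mM NaCl. LEDGF/p75 peptide (500 nM) was preincubated 0.5 h with His-tagged IN (4 μM), then titrated into fluorescein-labeled 36-mer HIV-1 LTR DNA (10 nM). Excitation 480 nm, emission 530 nm.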

[7] = biological target: Human immunodeficiency virus type 1 integrase (Human immunodeficiency virus 1) (UniProt Q7ZJM1); assay: Inhibition of HIV1 integrase 3'-end processing activity
[8] = test system: Human immunodeficiency virus 1; assay: Inhibition of HIV1 in sup T1 cells assessed as total reverse transcribed viral DNA at 2 uM by PCR; format: functional, organism-based; procedure, shortened: as §1
[9] = biological target: Human immunodeficiency virus type 1 integrase (Human immunodeficiency virus 1) (UniProt Q7ZJM1); assay: Inhibition of HIV1 integrase 3'-end processing activity at 21 uM
[10] = biological target: Human immunodeficiency virus type 1 integrase (Human immunodeficiency virus 1) (UniProt Q7ZJM1); assay: Inhibition of HIV1 integrase strand transfer activity in presence of LTR DNA template

Chain of Human immunodeficiency virus type 1 integrase (Human immunodeficiency virus 1) (Q7ZJM1 as listed by the source): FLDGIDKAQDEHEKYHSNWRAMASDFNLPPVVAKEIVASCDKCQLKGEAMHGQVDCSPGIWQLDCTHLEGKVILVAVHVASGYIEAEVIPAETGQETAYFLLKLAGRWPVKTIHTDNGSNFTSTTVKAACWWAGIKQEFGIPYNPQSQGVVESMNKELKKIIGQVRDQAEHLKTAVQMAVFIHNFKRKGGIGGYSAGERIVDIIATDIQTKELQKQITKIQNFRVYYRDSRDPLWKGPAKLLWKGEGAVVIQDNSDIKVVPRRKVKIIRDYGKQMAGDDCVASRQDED
Chain of Human immunodeficiency virus type 1 integrase (Q7ZJM1 whole entry): as the sequence (Q7ZJM1 as listed by the source) above

Compound	Activity (HeLa)	Activity [1]	Kd [2] [µM]	Activity [3]	Activity [4]	inhibition at 2.5 µM [5] [%]	fold inhibition [6] [fold]	Activity [7]	Activity [8]	Activity [9]	Activity [10]	Activity [6]
H-WNSLKIDNLDV-OH	Non-toxic	inactive	3.7	Dose-dependent effect	Active	> 90	3	Active				
Cc1cn([C@H]2C[C@H](N=[N+]=[N-])[C@@H](CO)O2)c(=O)[nH]c1=O									Active			
H-WKKIRRFVSQVIM-OH	Non-toxic	inactive	12	Dose-dependent effect	Active	> 90		Active		Active	Active	6
H-WIHAEIKNSLKIDNLDVNRCIEALD-OH			4.4				3					
